Source: PubChem
STAT1 activator: STAT1 signaling activators, primary screen, cell-based, HTS, luciferase reporter; NIH 3T3 STAT1-luciferase reporter, IFN-gamma, luminescence; 100% = IFN-gamma alone, no compound; activation (% of control), % at 5.5 µM; actives 2.6% (n = 200,000); AID 932, 2007;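 active means activation above the screen-wide mean activation plus 3 SD, cut at about 130% in these data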;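 further: raw ratio to IFN-gamma control signal so 100% means no change and 0% no light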
STAT3 activator: IL-6 driven STAT3 reporter potentiators, primary screen, U3A cells, luciferase, luminescence, MLSCN library | IL-6 STAT3-luciferase reporter; 100% = signal with IL-6 EC80 alone | activation (% of control), % at 5.6 µM | actives 0.91% (n = 190,000) | AID 871, 2007;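 active means activation above the screen-wide mean of compound activation plus 3 SD, cut at about 130% in these data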;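 further: 0% = background luminescence of wells with medium and substrate only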
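Test system: Human STAT1-deficient U3A cells with stable STAT3-luciferase reporter | Also added: Interleukin-6, 33 ng/mL | Timing: Compound pre-incubation 1 h before IL-6, then 6 h stimulation at 37 °C | Technique: Luciferase reporter luminescence | Read-out: Percent of IL-6-only median luminescence | Benchmarks: IL-6-only wells as 100% reference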
APP 5'UTR act: activators of APP 5'UTR luciferase reporter, primary screen, SH-SY5Y cells; SH-SY5Y APP 5'UTR luciferase reporter, luminescence; zero percent = DMSO vehicle wells; activation, % at 2 µM; actives 1% (n = 190,000);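 active means activation above a set limit, based on mean plus 3 SD of controls, cut at about 140% in these data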
STAT3 inh: IL-6 driven STAT3 reporter inhibitors, primary screen, U3A cells, luciferase, luminescence, MLSCN library. IL-6 STAT3-luciferase reporter; host cell line lacks STAT1. inhibition, % at 5.5 µM. actives 0.89% (n = 190,000). AID 862, 2007;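 active means inhibition above the mean inhibition across all screened compounds plus 3 SD, cut at about 44% in these data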;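 further: 0% = DMSO only wells and 100% = 100 µM nifuroxazide control wells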
NF-kB neuron act: activators of NF-kB expression in neurons, primary screen, cell-based, HTS. human neuronal cells, NF-kB reporter expression; hits give high values. fold change at 12.5 µM. AID 1239, 2008. actives 1.6% (n = 190,000); in the data active means fold change above about 3.3
STAT1 inh: STAT1 signaling inhibitors, primary screen, cell-based, HTS, luciferase reporter; NIH 3T3 STAT1-luciferase reporter, IFN-gamma, luminescence; inhibition, % at 5.5 µM; actives 0.35% (n = 200,000);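 active means inhibition above a set limit, the mean inhibition across all tested compounds plus 3 SD, cut at about 34% in these data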;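 further: 0% = IFN-gamma with DMSO and 100% = IFN-gamma with 300 µM nifuroxazide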
Active calls of the source: *. A selection: hits, their analogues and other compounds. The true share with any hit is near 5.1%.

For Cc1nn(CC(=O)c2ccccc2)c(=O)c2nn(-c3ccccc3F)c(C)c12 the results were STAT1 activator 97, STAT3 activator 96, APP 5'UTR act 10, STAT3 inh 6, NF-kB neuron act 1.2 and STAT1 inh 3.
CSCCC(NC(C)=O)C(=O)Oc1ccc2c3c(c(=O)oc2c1)CCCC3 (stereo unspecified) was read as STAT1 activator 94, STAT3 activator 84, APP 5'UTR act 0, STAT3 inh 25, NF-kB neuron act 1.1 and STAT1 inh 7.
Cc1cc(/C=C2\NC(=O)N(Cc3ccc(Cl)cc3)C2=O)c(C)n1C was read as STAT1 activator 94, STAT3 activator 139*, APP 5'UTR act 4, STAT3 inh -50, NF-kB neuron act 1.2 and STAT1 inh 6.
For COc1ccc(C(=O)Nc2ccc([N+](=O)[O-])cn2)c(OC)c1 the results were STAT1 activator 148*, STAT3 activator 101, APP 5'UTR act 143*, STAT3 inh 1, NF-kB neuron act 4.4* and STAT1 inh -53.
Screening O=C(OCC1CC(c2ccccc2)=NO1)c1ccc(Cl)cc1 (stereo unspecified) returned STAT1 activator 99, STAT3 activator 103, APP 5'UTR act 9, STAT3 inh 1, NF-kB neuron act 1.1 and STAT1 inh 1.
Screening O=C(Cn1ncc(N2CCCC2)c(Cl)c1=O)c1ccc(Cl)cc1 returned STAT1 activator 136*, STAT3 activator 110, APP 5'UTR act 83, STAT3 inh 0, NF-kB neuron act 1.3 and STAT1 inh -41.
`COC(=O)c1c(-c2ccncc2)csc1NC(=O)c1ccoc1C` gave STAT1 activator 136*, STAT3 activator 93, APP 5'UTR act 29, STAT3 inh 10, NF-kB neuron act 2.5 and STAT1 inh -37.
Screening O=C(NCCc1ccccc1)c1ccccc1NC(=O)C1CCCO1 (stereo unspecified) returned STAT1 activator 134*, STAT3 activator 101, APP 5'UTR act 158*, STAT3 inh -1, NF-kB neuron act 3.4* and STAT1 inh -36.
For CCc1ccc(-n2c(=O)c3c(C)c(C(=O)N(C)C)sc3n(CC(=O)NCc3ccco3)c2=O)cc1 the results were STAT1 activator 94, STAT3 activator 101, APP 5'UTR act 0, STAT3 inh 7, NF-kB neuron act 0.88 and STAT1 inh 7.
Screening CS(=O)(=O)Nc1ccc(C(=O)Nc2cccc([N+](=O)[O-])c2)cc1 returned STAT1 activator 99, STAT3 activator 103, APP 5'UTR act 2, STAT3 inh 9, NF-kB neuron act 1.4 and STAT1 inh 1.
For CC(=O)Nc1ccc2nc(NC(=O)C(Cl)(Cl)Cl)sc2c1 the results were STAT1 activator 115, STAT3 activator 107, APP 5'UTR act -6, STAT3 inh -2, NF-kB neuron act 1.4 and STAT1 inh -19.
CCC(C)Nc1nc(-c2cccc(OC)c2O)nc2ccccc12 (stereo unspecified) was read as STAT1 activator 101, STAT3 activator 113, APP 5'UTR act -5, STAT3 inh -7, NF-kB neuron act 0.4 and STAT1 inh -2.
Screening NC(=O)c1ccsc1NC(=O)c1cc(=O)c2ccccc2o1 returned STAT1 activator 138*, STAT3 activator 108, APP 5'UTR act 105, STAT3 inh -10, NF-kB neuron act 1.5 and STAT1 inh -42.
For O=C1CCCN1c1ccc(S(=O)(=O)Oc2ccc(Cl)cc2)cc1[N+](=O)[O-] the results were STAT1 activator 91, STAT3 activator 72, APP 5'UTR act 20, STAT3 inh 37, NF-kB neuron act 0.95 and STAT1 inh 10.
For Oc1ccc(O)c(Cc2nc3ccccc3s2)c1 the results were STAT1 activator 87, STAT3 activator 89, APP 5'UTR act 12, STAT3 inh 18, NF-kB neuron act 1.9 and STAT1 inh 15.
For O=c1cc(-c2ccc(F)cc2)oc2ccccc12 the results were STAT1 activator 133*, STAT3 activator 97, APP 5'UTR act 26, STAT3 inh 8 and STAT1 inh -37.
`O=Cc1s/c(=N\S(=O)(=O)c2ccccc2)n(CCCCl)c1Cl` gave STAT1 activator 136*, STAT3 activator 101, APP 5'UTR act -95, STAT3 inh 1, NF-kB neuron act 0.12 and STAT1 inh -38.
